Test results as given in ChEMBL document CHEMBL1649506, “Novel antiviral agent DTriP-22 targets RNA-dependent RNA polymerase of enterovirus 71” (Antimicrob Agents Chemother, 2009).
The source made the active and inactive calls. The calls are words filed in the database; no cut-off is given here.

Key:
Enterovirus A71 [1] = test: Antiviral activity against 0.001 PFU/cell EV71 infected in human RD cells assessed as inhibition of viral plaque formation at 0.1 uM after 16 hrs by plaque formation assay; format: functional; set-up: scale not given: the % may be the effect or the level left
How it was run: (§1)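 Virus yield assay: RD cells (6 × 10^5/well) infected with EV71 TW/2231/98 at the stated MOI for 1 h at room temperature, washed twice, then kept in 2% FBS medium with compound (0–2.5 μM) at 35°C. At 16 h p.i., supernatant and debris pooled and titrated by plaque assay in RD cells (0.3% agarose overlay, 4 days at 35°C, crystal violet, PFU/ml).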

Enterovirus A71 [2] = test: Antiviral activity against 0.001 MOI EV71 infected in human RD cells assessed as inhibition of viral plaque formation 16 hrs by plaque formation assay; format: functional, organism-based; settings: Enterovirus A; how it was run: as §1
Enterovirus A71 [3] = test: Antiviral activity against 1 MOI EV71 infected in human RD cells assessed as inhibition of viral plaque formation 16 hrs by plaque formation assay; format: functional, organism-based; settings: Enterovirus A; how it was run: as §1
[4] = Cytotoxicity against human RD cells after 16 hrs by MTS-based assay; format: cell-based
[5] = Selectivity index, ratio of CC50 for human RD cells to EC50 for 1 MOI EV71 infected in human RD cells
Enterovirus A71 [6] = test: Antiviral activity against 0.001 PFU/cell EV71 TW/2231/98 infected in human RD cells assessed as inhibition of viral plaque formation after 16 hrs by plaque formation assay; format: functional, organism-based; settings: Enterovirus A, TW/2231/98, RD; how it was run: as §1
Enterovirus A71 [7] = test: Antiviral activity against 0.001 PFU/cell EV71 TW/2231/98 infected in human RD cells assessed as inhibition of viral plaque formation after 5 passages by plaque formation assay; format: functional, organism-based; settings: Enterovirus A, TW/2231/98, RD
Enterovirus A71 [8] = test: Antiviral activity against 0.001 PFU/cell EV71 TW/2231/98 infected in human RD cells assessed as inhibition of viral plaque formation after 10 passages by plaque formation assay; format: functional, organism-based; settings: Enterovirus A, TW/2231/98, RD
Enterovirus A71 [9] = test: Antiviral activity against 0.001 PFU/cell EV71 TW/2231/98 infected in human RD cells assessed as inhibition of viral plaque formation after 14 passages by plaque formation assay; format: functional, organism-based; settings: Enterovirus A, TW/2231/98, RD
Enterovirus A71 [10] = test: Antiviral activity against EV71 infected in human RD cells assessed as inhibition of viral plaque formation 16 hrs by plaque formation assay; format: functional, organism-based; settings: Enterovirus A
Enterovirus A71 [11] = test: Antiviral activity against EV71 harboring 2C […] T256A mutant gene infected in human RD cells assessed as inhibition of viral plaque formation 16 hrs by plaque formation assay; format: functional, organism-based; settings: Enterovirus A
Enterovirus A71 [12] = test: Antiviral activity against EV71 harboring 3D […] R163K mutant gene infected in human RD cells assessed as inhibition of viral plaque formation 16 hrs by plaque formation assay; format: functional, organism-based; settings: Enterovirus A
Enterovirus A71 [13] = test: Antiviral activity against EV71 harboring 3D […] R163K/S264L mutant gene infected in human RD cells assessed as inhibition of viral plaque formation 16 hrs by plaque formation assay; format: functional, organism-based; settings: Enterovirus A
Enterovirus A71 [14] = test: Antiviral activity against EV71 harboring VP1 […] V192M mutant gene infected in human RD cells assessed as inhibition of viral plaque formation 16 hrs by plaque formation assay; format: functional, organism-based
Enterovirus A71 [15] = test: Antiviral activity against 1 MOI EV71 infected in human RD cells assessed as inhibition of viral progeny production at 1 uM treated 2 hrs postinfection measured after 16 hrs; format: functional; settings: Enterovirus A
Enterovirus A71 [16] = test: Antiviral activity against 1 MOI EV71 infected in human RD cells assessed as viral progeny production at 1 uM treated 4 hrs postadsorption measured after 16 hrs; format: functional
Enterovirus A71 [17] = test: Antiviral activity against 1 MOI EV71 infected in human RD cells assessed as inhibition of viral progeny production at 1 uM treated 4 hrs postadsorption measured after 16 hrs; format: functional, organism-based
Enterovirus A71 [18] = test: Antiviral activity against 1 MOI EV71 infected in human RD cells assessed as inhibition of viral RNA production at 2 uM after 6 to 14 hrs by real-time RT-PCR analysis; format: functional; settings: Enterovirus A
How it was run: (§2)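 RD cells infected with EV71 at MOI 1 PFU/cell for 1 h at room temperature, washed, then kept in medium with 2 μM compound at 35°C. Intracellular RNA extracted at intervals p.i. Viral RNA quantified by TaqMan real-time RT-PCR, or by slot blot with DIG-labelled genome- and antigenome-specific RNA probes. Compared with DMSO at each time point.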

Enterovirus A71 [19] = test: Antiviral activity against 1 MOI EV71 infected in human RD cells assessed as inhibition of viral RNA production at 2 uM after 6 to 14 hrs by slot blot analysis; format: functional, organism-based; how it was run: as §2
Enterovirus A71 [20] = test: Antiviral activity against 1 MOI EV71 infected in human RD cells assessed as inhibition of IRES-mediated viral RNA translation at 2 uM after 6 to 14 hrs by luciferase reporter gene assay; format: functional, organism-based
Enterovirus A71 [21] = test: Inhibition of EV71 recombinant 3D polymerase expressed in Escherichia coli BL21 (DE3) by polymerase elongation assay
How it was run: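 His-tagged EV71 3D polymerase made in E. coli BL21(DE3) (50 μM IPTG, 25°C, 4 h) and purified on a nickel column. Assay used 1 μM enzyme in 50 mM HEPES pH 7.5, 5 mM MgCl2, 60 μM ZnCl2, 10 mM 2-mercaptoethanol, 5 μM UTP plus [α-32P]UTP, and dT15/poly(rA)300 primer/template. Run 10 min at 30°C, stopped with EDTA, product captured on DE81 filters and counted by scintillation.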

[22] = system: Polymerase 3D (Human enterovirus 71 STH/MCN/2006), B2G369 [R163K]; test: Inhibition of EV71 recombinant 3D polymerase R163K mutant expressed in Escherichia coli BL21 (DE3) assessed as enzyme activity at 250 to 500 uM by polymerase elongation assay; set-up: scale not given: the % may be the effect or the level left; settings: Enterovirus A71
Enterovirus A71 [23] = test: Inhibition of EV71 recombinant 3D polymerase expressed in Escherichia coli BL21 (DE3) assessed as inhibition of Vpg-pU(pU) synthesis at 250 to 500 uM by gel electrophoresis
How it was run: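 VPg uridylylation: 1 μM recombinant EV71 3D with 2 μg synthetic VPg, 0.5 μg poly(rA)300, 10 μM UTP plus 0.04 μM [α-32P]UTP, in 50 mM HEPES pH 7.5 with 2.5 mM Mn(OAc)2 and 8% glycerol. Incubated 60 min at 33°C. Products resolved on 13.5% Tricine SDS-PAGE and detected by autoradiography.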

Enterovirus A71 [24] = test: Antiviral activity EV71 BrCr infected in human RD cells assessed as protection against virus-induced cytopathogenicity; format: functional, organism-based; settings: Enterovirus A
How it was run: (§3)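 CPE neutralization test: cells seeded at 3 × 10^4/well and grown 24 h at 37°C, infected at MOI 0.005 PFU/cell. After adsorption, medium with 2% FBS and compound (twofold dilutions from 25 μM) or 0.5% DMSO added. Incubated 64 h at 35°C, then formaldehyde-fixed and crystal violet-stained, read at OD570. Triplicate, repeated at least twice. EC50 interpolated between bracketing dilutions.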

Enterovirus A71 [25] = test: Antiviral activity EV71 1743 infected in human RD cells assessed as protection against virus-induced cytopathogenicity; format: functional, organism-based; settings: Enterovirus A, 1743, RD; how it was run: as §3
Enterovirus A71 [26] = test: Antiviral activity EV71 2231 infected in human RD cells assessed as protection against virus-induced cytopathogenicity; format: functional, organism-based; settings: Enterovirus A, 2231, RD; how it was run: as §3
Enterovirus A71 [27] = test: Antiviral activity EV71 4643 infected in human RD cells assessed as protection against virus-induced cytopathogenicity; format: functional, organism-based; settings: Enterovirus A, 4643, RD; how it was run: as §3
Coxsackievirus A9 = test: Antiviral activity against Coxsackievirus A9 infected in human RD cells assessed as protection against virus-induced cytopathogenicity; format: functional, organism-based; settings: Enterovirus B; how it was run: as §3
[28] = Antiviral activity against Coxsackievirus A10 infected in human RD cells assessed as protection against virus-induced cytopathogenicity; format: functional, cell-based; settings: Enterovirus A; how it was run: as §3
Coxsackievirus A16 = test: Antiviral activity against Coxsackievirus A16 infected in human RD cells assessed as protection against virus-induced cytopathogenicity; format: functional, cell-based; settings: Enterovirus A; how it was run: as §3
Coxsackievirus A24 = test: Antiviral activity against Coxsackievirus A24 infected in human RD cells assessed as protection against virus-induced cytopathogenicity; format: functional, organism-based; settings: Enterovirus C; how it was run: as §3
Coxsackievirus B1 = test: Antiviral activity against Coxsackievirus B1 infected in human RD cells assessed as protection against virus-induced cytopathogenicity; format: functional, organism-based; settings: Enterovirus B; how it was run: as §3
Coxsackievirus B2 = test: Antiviral activity against Coxsackievirus B2 infected in human RD cells assessed as protection against virus-induced cytopathogenicity; format: functional, organism-based; settings: Enterovirus B; how it was run: as §3
Coxsackievirus B3 = test: Antiviral activity against Coxsackievirus B3 infected in human RD cells assessed as protection against virus-induced cytopathogenicity; format: functional, organism-based; settings: Enterovirus B; how it was run: as §3
Coxsackievirus B4 = test: Antiviral activity against Coxsackievirus B4 infected in human RD cells assessed as protection against virus-induced cytopathogenicity; format: functional, organism-based; settings: Enterovirus B; how it was run: as §3
Coxsackievirus B5 = test: Antiviral activity against Coxsackievirus B5 infected in human RD cells assessed as protection against virus-induced cytopathogenicity; format: functional, organism-based; settings: Enterovirus B; how it was run: as §3
Coxsackievirus B6 = test: Antiviral activity against Coxsackievirus B6 infected in human RD cells assessed as protection against virus-induced cytopathogenicity; format: functional, organism-based; settings: Enterovirus B; how it was run: as §3
Echovirus E9 = test: Antiviral activity against Echovirus 9 infected in human RD cells assessed as protection against virus-induced cytopathogenicity; format: functional, organism-based; settings: Enterovirus B; how it was run: as §3
rhinovirus A2 = test: Antiviral activity against HRV2 infected in human RD cells assessed as protection against virus-induced cytopathogenicity; format: functional, organism-based; settings: Rhinovirus A; how it was run: as §3
Influenza A virus = test: Antiviral activity against Influenza A virus (A/WSN/1933(H1N1)) infected in human RD cells assessed as protection against virus-induced cytopathogenicity; format: functional, organism-based; how it was run: as §3
Influenza B virus = test: Antiviral activity against influenza B virus infected in human RD cells assessed as protection against virus-induced cytopathogenicity; format: functional, organism-based; how it was run: as §3
Human alphaherpesvirus 1 = test: Antiviral activity against HSV1 infected in human RD cells assessed as protection against virus-induced cytopathogenicity; format: functional, organism-based; settings: Human alphaherpesvirus 1, RD
Human alphaherpesvirus 2 = test: Antiviral activity against HSV2 infected in human RD cells assessed as protection against virus-induced cytopathogenicity; format: functional, organism-based; settings: Human alphaherpesvirus 2, RD

## Cc1ccsc1C(c1ccccc1Br)N1CCN(c2ncnc3c2cnn3-c2ccccc2)CC1 (stereo not drawn)
Enterovirus A71 [1]
  Activity: 95%
Enterovirus A71 [2]
  EC50: 23 nM
Enterovirus A71 [3]
  EC50: 160 nM
[4]
  CC50 at 16 h: 100000 nM
[5]
  Ratio CC50/EC50: 625
Enterovirus A71 [6]
  EC50: 740 nM
Enterovirus A71 [7]
  EC50: 250 nM
Enterovirus A71 [8]
  EC50: > 25000 nM
Enterovirus A71 [9]
  EC50: > 25000 nM
Enterovirus A71 [10]
  EC50: 308 nM
Enterovirus A71 [11]
  EC50: 279 nM
Enterovirus A71 [12]
  EC50: > 25000 nM
Enterovirus A71 [13]
  EC50: > 25000 nM
Enterovirus A71 [14]
  EC50: 240 nM
Enterovirus A71 [15]
  inhibition at 1 µM: 79%
Enterovirus A71 [16]
  Activity: 76%
Enterovirus A71 [17]
  inhibition: inactive
Enterovirus A71 [18]
  inhibition at 2 µM: 87%
Enterovirus A71 [19]
  inhibition: Active
Enterovirus A71 [20]
  inhibition: inactive
Enterovirus A71 [21]
  inhibition: Dose-dependent effect
[22]
  Activity: 28%
Enterovirus A71 [23]
  inhibition: inactive
Enterovirus A71 [24]
  EC50: 150 nM
Enterovirus A71 [25]
  EC50: 440 nM
Enterovirus A71 [26]
  EC50: 980 nM
Enterovirus A71 [27]
  EC50: 130 nM
Coxsackievirus A9
  EC50: 990 nM
[28]
  EC50: 1060 nM
Coxsackievirus A16
  EC50: 80 nM
Coxsackievirus A24
  EC50: 80 nM
Coxsackievirus B1
  EC50: 240 nM
Coxsackievirus B2
  EC50: 70 nM
Coxsackievirus B3
  EC50: 260 nM
Coxsackievirus B4
  EC50: 230 nM
Coxsackievirus B5
  EC50: 130 nM
Coxsackievirus B6
  EC50: 330 nM
Echovirus E9
  EC50: 1220 nM
Rhinovirus A2
  EC50: 1690 nM
Influenza A virus
  EC50: 5980 nM
Influenza B virus
  EC50: 5900 nM
Human alphaherpesvirus 1
  EC50: > 25000 nM
Human alphaherpesvirus 2
  EC50: > 25000 nM
